# Assay outcomes deposited in PubChem by several laboratories.
# NR2E3 ag-1: agonists of human NR2E3 nuclear receptor. AID 602229. 360,000 compounds, 0.35% hits. Q9Y5X4. CHO-S Gal4-NCOR/VP16-NR2E3 two-hybrid, luciferase. inhibition of corepressor binding, % at 3.98 µM;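 active means inhibition above the mean of all tested compounds plus 3 SD, cut at about 70% in these data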;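 further: 0% = DMSO with NR2E3 transfected cells and 100% = cells lacking NR2E3 construct; higher means lower luciferase signal from less NR2E3 corepressor binding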
# Target sequence (Q9Y5X4 whole entry, looked up, the tested form may be a part): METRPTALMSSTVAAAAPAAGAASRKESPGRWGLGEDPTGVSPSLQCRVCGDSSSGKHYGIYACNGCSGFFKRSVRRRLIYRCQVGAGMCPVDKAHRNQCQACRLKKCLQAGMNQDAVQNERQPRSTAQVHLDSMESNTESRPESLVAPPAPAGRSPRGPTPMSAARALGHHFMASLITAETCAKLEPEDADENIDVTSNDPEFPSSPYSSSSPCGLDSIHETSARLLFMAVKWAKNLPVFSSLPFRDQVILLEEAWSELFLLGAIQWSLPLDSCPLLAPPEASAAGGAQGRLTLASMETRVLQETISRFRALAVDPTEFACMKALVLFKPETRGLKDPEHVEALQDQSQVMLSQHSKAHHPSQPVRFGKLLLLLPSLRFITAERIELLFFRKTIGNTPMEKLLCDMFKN
# TROY signal inh: TROY signaling inhibition. AID 1347056. 360,000 compounds, 0.98% hits. inhibition, % at 10 µM. Q293 LMP1-TROYcd NF-kB luciferase reporter, 4 h;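 active means compounds whose plate-normalised and pattern-corrected inhibition of the luciferase reporter signal at the single screening dose is 50% or more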
# HIF act: HIF pathway transcriptional activation | 300,000 compounds, 0.32% hits | activation, % at 7.5 µM (by protocol) | U2OS HRE-luciferase reporter, luminescence; normalized: DMSO 0%, desferrioxamine 100%;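 active means mean activation of at least 10% of the iron chelator positive control signal, with at least half of replicates also reaching 10%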
# EBV LMP1 NFkB: Epstein-Barr LMP1 NF-kappaB reporter inhibition; LMP1-induced NF-kappaB luciferase reporter cells, luminescence; inhibition, % at 12.5 µM; 350,000 compounds, 0.69% hits; AID 504558; in the data active means inhibition above about 41%;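 further: 0% = neutral control wells and 100% = reference inhibitor control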
# NR2E3 ag-2: NR2E3 (human) agonism | Q9Y5X4 | 320,000 compounds, 0.12% hits | AID 2300 | GST-NR2E3/biotin-RetCOR TR-FRET, 1536-well | inhibition of corepressor binding, % at 4.78 µM;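 active means percent inhibition above the cutoff of mean plus 3 SD of all tested compounds, set per screening campaign, cut at about 20% in these data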;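 further: 0% = DMSO wells and 100% = biotin wells as full block of FRET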
#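 Material: NR2E3–RetCOR corepressor complex / Amount: 1.35 nM GST-NR2E3 / Medium: Tris pH 7.5 / Compound: single nominal compound dose of 4.8 µM / Incubation: 5 h at 4 °C / Technique: TR-FRET, Eu(K)-anti-GST donor, streptavidin-D2 acceptor, ex 340, em 617/671 nm / Read-out basis: percent loss of FRET ratio relative to control wells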
# NR2E3 agonist cf: NR2E3 (human) agonism, confirmation. shares compounds with NR2E3 ag-2. cell-free NR2E3 corepressor release, TR-FRET, 5 h. activation (reported as inhibition), % at 3.98 µM. 360 compounds, 39% hits; in the data active means activation above about 20%
# PPARg-NCOR2 ctr: PPARg-NCOR2 interaction agonism, NR2E3 counter-screen; shares compounds with NR2E3 ag-2; TR-FRET PPARg-NCOR2 coregulator interaction, biochemical; inhibition, % at 3.98 µM; 360 compounds, 45% hits; AID 504787; in the data active means inhibition above about 20%;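 further: 0% = DMSO vehicle and 100% = wells without protein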
# An asterisk follows results filed as active; / = no result given. Compounds with a hit are over-represented: about 2% of the library has one in this group of screens.
SMILES,NR2E3 ag-1,TROY signal inh,HIF act,EBV LMP1 NFkB,NR2E3 ag-2,NR2E3 agonist cf,PPARg-NCOR2 ctr
CCOc1ccc(-c2nnc(N3CCOCC3)c3ccccc23)cc1,-18,14,1,-3,/,/,/
O=c1oc2ccccc2cc1-c1cn2cccnc2n1,-86,-28,0,29,1,/,/
N/C(=N\OC(=O)c1ccccc1Cl)c1ccccc1,-153,13,-2,-43,4,/,/
O=C(COc1ccc(/C=C\[N+](=O)[O-])cc1)N1CCOCC1,-11,25,1,5,0,/,/
CC(=O)c1sc2nc(SCC(=O)NCCc3ccccc3)[nH]c(=O)c2c1C,10,-5,0,-1,32*,13,20*
O=C(C1=C(O)C(=O)N(CCCn2ccnc2)C1c1ccccc1)c1ccco1 (stereo not drawn),-8,11,0,-7,32*,6,-1
CN(CC(=O)NCCC1=CCCCC1)S(=O)(=O)c1ccc2c(c1)c(=O)n(C)c(=O)n2C,4,6,/,1,24*,-5,-6
COc1cccc2c1NC(C(=O)O)C1CC=CC21 (stereo not drawn),0,-1,0,6,22*,5,14
CC(C)n1c2ccccc2c2nnc(SCC(=O)Nc3ccccc3C(=O)O)nc21,-11,17,0,1,26*,7,13
Cc1nc(-c2ccc(Br)cc2)ccc1C(=O)O,-6,5,1,-2,25*,19,18
Cc1cccc(C)c1OCc1cc(C(=O)N2CCN(C3CCCC3)CC2)no1,-59,-32,2,-23,9,/,/
C=CCOc1ccc(/C(O)=C2\C(=O)C(=O)N(CCOC)C2c2cccnc2)cc1 (stereo not drawn),22,-3,0,-17,21*,5,4
Cc1cc(N2C(=O)C(O)=C(C(=O)c3cc4ccccc4o3)C2c2cccc(Br)c2)no1 (stereo not drawn),31,-10,2,2,38*,48*,46*
CC1Cc2cc(/C(O)=C3/C(=O)C(=O)N(Cc4ccco4)C3c3cccs3)ccc2O1 (stereo not drawn),-9,65*,1,-8,22*,5,7
O=S(=O)(c1cccc(C(F)(F)F)c1)N1CCC(c2cc(-c3cccc4ccccc34)n[nH]2)CC1,-8,9,-1,0,-5,/,/
N#CC(=Cc1ccc(O)cc1)C(N)=C(C#N)C#N,-8,-14,/,-10,23*,-4,6
COc1c(Cl)ccc(Cl)c1C(=O)NC(=O)Nc1nc(C)cc(C)n1,-34,12,1,6,0,/,/
c1ccc(-c2nc(-c3ccncc3)no2)cc1,-59,-44,-38,-20,0,/,/
O=C(N/N=C/c1ccc(O)cc1)c1cccc(C(F)(F)F)c1,4,-10,0,-5,5,/,/
COc1ccccc1C(CC(=O)Nc1ccc(Cl)cc1)c1ccc(OC(C)C)cc1 (stereo not drawn),-3,5,0,16,1,/,/
Cc1ccc(-c2c3c([nH]c(=S)c2C#N)CCCC3)o1,-8,2,0,-1,49*,82*,75*
COc1cc(/C=C2\SC(=O)N(c3cccc(Cl)c3)C2=O)cc([N+](=O)[O-])c1O,-3,17,/,-1,/,/,/
Cc1ccc(C(=O)C2=C(O)C(=O)N(Cc3cccnc3)C2c2ccc(Br)cc2)o1 (stereo not drawn),16,18,0,2,21*,22*,18
O=c1cc(-c2ccccc2Cl)oc2cc(O)cc(O)c12,-38,-9,-1,21,4,/,/
Cc1c(CN(C)C)c2c(n1C)C(=O)c1ccc(Br)cc1-2,3,-8,0,0,-5,/,/
SMILES,NR2E3 ag-1,TROY signal inh,HIF act,EBV LMP1 NFkB,NR2E3 ag-2,NR2E3 agonist cf,PPARg-NCOR2 ctr
Cc1noc(C)c1COC(=O)c1ccc(F)c(S(=O)(=O)N2CCCCC2)c1,-25,2,0,-1,0,/,/
COc1ccc2nc(SCCOC(=O)Nc3ccc(Cl)cc3)nc(C)c2c1,-6,35,0,2,-2,/,/
Cc1ccc(S(=O)(=O)Nc2ccc3cn[nH]c3c2)c(C)c1,15,11,/,0,2,/,/
Cc1ccc(-c2cc(C(=O)O)c3cc(Br)ccc3n2)o1,-28,4,0,-9,31*,24*,36*
CC(C)c1nc2sc3c(=O)[nH]c(=S)[nH]c3c2c2c1CCCC2,-19,10,-1,-1,24*,45*,44*
COCCn1c(N)c(C(=O)NCC2CCCO2)c2nc3ccccc3nc21 (stereo not drawn),-7,6,-1,5,36*,-3,6
O=C(O)CC(C(=O)O)N1C(=O)/C(=C/C=C/c2ccco2)SC1=S (stereo not drawn),-45,-11,0,-1,39*,36*,-6
COc1cc(C2c3c(n[nH]c3C)C(=O)N2c2ccc(Br)cc2)ccc1O (stereo not drawn),-9,8,-2,4,1,/,/
Cc1ccc(CSCCNC(=O)c2ccc(N(C)S(=O)(=O)c3ccccc3)cc2)cc1,25,19,0,8,22*,-10,4
COc1cc(C2C(C(=O)c3cc4ccccc4o3)=C(O)C(=O)N2c2cc(C)on2)cc(OC)c1OC (stereo not drawn),-6,-18,0,2,30*,35*,34*
O=C(C1=C(O)C(=O)N(CCN2CCOCC2)C1c1cccs1)c1cc2ccccc2o1 (stereo not drawn),-33,-12,2,-11,30*,31*,34*
Cc1nn(C)c(C)c1CN(C)S(=O)(=O)c1ccc(F)cc1,11,20,-1,6,5,/,/
O=C(O)CCCN1C(=O)/C(=C/C=C/c2ccco2)SC1=S,-12,5,-2,-5,32*,-6,20*
CCCCC1=CC2=C(c3ccco3)C(=O)C(C)(OC(=O)c3ccc(OC)cc3)C(=O)C2=CN1c1ccc(OC)cc1 (stereo not drawn),-20,-1,0,1,34*,-3,5
